Experimental data reported in ChEMBL document CHEMBL1153523, “Design, synthesis, and biological activity of a family of novel ceramide analogues in chemoresistant breast cancer cells” (J Med Chem, 2009).
Activity calls are given as the source filed them. No cut-off for these calls is given here.

Columns and labels:
MCF7 [1] = assay: Inhibition of clonogenic survival of human MCF7 cells after 10 days by microscopy; type: functional, cell-based; settings: MCF7, 240 h
In short: (§1)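 Clonogenic survival: cells were treated at 0.1 to 20 µM for 10 days. Colonies were then fixed and stained, and counts were expressed as percent of vehicle control.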

MDA-MB-231 [2] = assay: Inhibition of clonogenic survival of endocrine-resistant human MDA-MB-231 cells after 10 days by microscopy; type: functional, cell-based; settings: MDA-MB-231, 240 h; in short: as §1
MCF7 [3] = assay: Inhibition of clonogenic survival of tumor necrosis factor-resistant human MCF7 cells after 10 days by microscopy; type: functional, cell-based; settings: MCF7, 240 h; in short: as §1
MCF7 [4] = assay: Inhibition of clonogenic survival of human MCF7 cells at 0.1 to 20 uM after 10 days by microscopy; type: functional, cell-based; in short: as §1
MDA-MB-231 [5] = assay: Inhibition of clonogenic survival of endocrine-resistant human MDA-MB-231 cells at 0.1 to 20 uM after 10 days by microscopy; type: functional, cell-based; in short: as §1
MCF7 [6] = assay: Inhibition of clonogenic survival of tumor necrosis factor-resistant human MCF7 cells at 0.1 to 20 uM after 10 days by microscopy; type: functional, cell-based; in short: as §1
MCF7 [7] = assay: Induction of apoptosis in human MCF7 cells assessed as appearance of nucleosomes in cytoplasm at 9.4 uM after 24 hrs by ELISA relative to DMSO control; type: functional
In short: (§2)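 Apoptosis in MCF-7 cells was measured by a cell death detection ELISA after 24 h exposure at 8.3 or 9.4 µM. Values are mean ± SE of three independent experiments.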

[8] = Antiproliferative activity against human MCF10A cells at 100 uM after 24 hrs by MTT assay; type: cell-based; settings: mcf-10a
In short: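 Normal MCF10A breast epithelial cells were exposed to drug at 0.1–100 µM for 24 h, and proliferation was measured. Values are mean ± SE of four independent experiments.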

MCF7 [9] = assay: Increase in endogenous dihydrosphingosine level in tumor necrosis factor-resistant human MCF7 cells at 10 uM after 24 hrs by ESI/MS/MS analysis relative to DMSO control; type: functional
In short: (§3)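 MCF-7, MDA-MB-231 or MCF-7TN-R cells were treated at 10 µM for 24 h, and cellular sphingolipid species were then quantified. Values are mean ± SE of two independent experiments.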

MCF7 [10] = assay: Decrease in endogenous sphingosine-1-phosphate level in human MCF7 cells at 10 uM after by ESI/MS/MS analysis; type: functional, cell-based; in short: as §3
MDA-MB-231 [11] = assay: Decrease in endogenous sphingosine-1-phosphate level in endocrine-resistant human MDA-MB-231 cells at 10 uM after by ESI/MS/MS analysis; type: functional, cell-based; in short: as §3
MCF7 [12] = assay: Decrease in endogenous sphingosine-1-phosphate level in tumor necrosis factor-resistant human MCF7 cells at 10 uM after by ESI/MS/MS analysis; type: functional, cell-based; in short: as §3
MCF7 [13] = assay: Induction of apoptosis in human MCF7 cells assessed as appearance of nucleosomes in cytoplasm at 8.3 uM after 24 hrs by ELISA relative to DMSO control; type: functional; in short: as §2
MCF7 [14] = assay: Selectivity for tumor necrosis factor-resistant human MCF7 cells over human MCF10A cells
MCF7 [15] = assay: Increase in endogenous sphingosine-1-phosphate level in human MCF7 cells at 10 uM after by ESI/MS/MS analysis; type: functional, cell-based; in short: as §3
MDA-MB-231 [16] = assay: Increase in endogenous sphingosine-1-phosphate level in endocrine-resistant human MDA-MB-231 cells at 10 uM after by ESI/MS/MS analysis; type: functional, cell-based; in short: as §3
MCF7 [17] = assay: Increase in endogenous sphingosine-1-phosphate level in tumor necrosis factor-resistant human MCF7 cells at 10 uM after by ESI/MS/MS analysis; type: functional, cell-based; in short: as §3

## CCCCCCCCCCCCCCC[C@H](O)[C@@H](CO)NC(=O)CCCCCCC (single isomer, unassigned)
MCF7 [1]
  IC50: 31.7 µM
MDA-MB-231 [2]
  IC50: 41.4 µM
MCF7 [3]
  IC50: 49.6 µM

## CCCCCCCCCCCCCCNC(=O)[C@H](CO)NC(=O)C1CCCCC1
MCF7 [1]
  IC50: 7.2 µM
MDA-MB-231 [2]
  IC50: 11.5 µM
MCF7 [3]
  IC50: 23.5 µM
MCF7 [4]
  Activity: Active
MDA-MB-231 [5]
  Activity: Active
MCF7 [6]
  Activity: Active

## CCCCCCCCCCCCCCNC(=O)[C@H](CO)NCc1ccccc1
MCF7 [1]
  IC50: 5 µM
MDA-MB-231 [2]
  IC50: 10.5 µM
MCF7 [3]
  IC50: 15.2 µM
MCF7 [4]
  Activity: Active
MDA-MB-231 [5]
  Activity: Active
MCF7 [6]
  Activity: Active

## CCCCCCCCCCCCCCNC(=O)[C@H](CO)NC(C)=O
MCF7 [1]
  IC50: 44.7 µM
MDA-MB-231 [2]
  IC50: 75.1 µM
MCF7 [3]
  IC50: 52.7 µM
MCF7 [4]
  Activity: Active
MDA-MB-231 [5]
  Activity: Active
MCF7 [6]
  Activity: Active

## CCCCCCCCCCCCCCNC(=O)[C@H](CO)/N=C/c1ccccc1
MCF7 [1]
  IC50: 4.7 µM
MDA-MB-231 [2]
  IC50: 2.4 µM
MCF7 [3]
  IC50: 7.7 µM
MCF7 [7]
  fold change (FC): 5.4
[8]
  Activity: Non-toxic
MCF7 [9]
  fold change (FC): 50
MCF7 [10]
  Activity: Active
MDA-MB-231 [11]
  Activity: Active
MCF7 [12]
  Activity: Active
MCF7 [4]
  Activity: Active
MDA-MB-231 [5]
  Activity: Active
MCF7 [6]
  Activity: Active

## CCCCCCCCCCCCC/C=C/[C@@H](O)[C@H](CO)NC(=O)CCCCCCC
MCF7 [1]
  IC50: 4.2 µM
MDA-MB-231 [2]
  IC50: 3 µM
MCF7 [3]
  IC50: 8.6 µM
MCF7 [13]
  fold change (FC): 5
[8]
  Activity: Non-toxic
MCF7 [14]
  Ratio: >50
MCF7 [15]
  Activity: Active
MDA-MB-231 [16]
  Activity: Active
MCF7 [17]
  Activity: Active

## CCCCCCCCCCCCCCNC(=O)[C@H](CO)NC(=O)C(C)(C)C
MCF7 [1]
  IC50: 6.7 µM
MDA-MB-231 [2]
  IC50: 6.1 µM
MCF7 [3]
  IC50: 11.1 µM
MCF7 [4]
  Activity: Active
MDA-MB-231 [5]
  Activity: Active
MCF7 [6]
  Activity: Active

## CCCCCCCCCCCCCCNC(=O)[C@H](CO)NC(=O)c1cc(OC)cc(OC)c1
MCF7 [1]
  IC50: 11.2 µM
MDA-MB-231 [2]
  IC50: 6.6 µM
MCF7 [3]
  IC50: 15 µM
MCF7 [4]
  Activity: Active
MDA-MB-231 [5]
  Activity: Active
MCF7 [6]
  Activity: Active
